Experimental data as given in ChEMBL document CHEMBL1137648, “Synergistic efficacy of the combination of ST-246 with CMX001 against orthopoxviruses” (Antimicrob Agents Chemother, 2007).

Tests used:
[1] = test system: Cowpox virus; experiment: Antiviral activity against Cowpox virus Brighton infected BALB/c mouse assessed as virus-induced mortality at 3 mg/kg, po treated for 5 days after 6 days of viral inoculation; type: functional, Cowpox virus (Brighton Red)
[2] = Selectivity index, ratio CC50 for HFF cells to EC50 for Cowpox virus Brighton; type: toxicity, cell-based; conditions: human, read-out: Ratio CC50/EC50
[3] = test system: Cowpox virus; experiment: Antiviral activity against Cowpox virus Brighton infected BALB/c mouse assessed as virus-induced mortality at 1 mg/kg, po treated for 5 days after 6 days of viral inoculation; type: functional, Cowpox virus (Brighton Red)
[4] = test system: Vaccinia virus; experiment: Antiviral activity against Vaccinia virus WR in HFF cells assessed as reduction plaque formation after 3 days; type: functional, organism-based; conditions: Orthopoxvirus vaccinia, 72 h
[5] = Selectivity index, ratio CC50 for HFF cells to EC50 for Vaccinia virus Copenhagen; type: toxicity, cell-based; conditions: human, read-out: Ratio CC50/EC50
[6] = test system: Cowpox virus; experiment: Antiviral activity against Cowpox virus Brighton infected BALB/c mouse assessed as virus-induced mortality at 1 mg/kg, po treated for 5 days after 1 day of viral inoculation; type: functional, Cowpox virus (Brighton Red)
[7] = test system: Cowpox virus; experiment: Antiviral activity against Cowpox virus Brighton infected BALB/c mouse assessed as virus-induced mean day of death at 1 mg/kg, po treated for 5 days after 3 days of viral inoculation; type: functional, Cowpox virus (Brighton Red)
[8] = test system: Cowpox virus; experiment: Antiviral activity against Cowpox virus Brighton infected BALB/c mouse assessed as virus-induced mortality at 1 mg/kg, po treated for 5 days after 3 days of viral inoculation; type: functional, Cowpox virus (Brighton Red)
[9] = test system: Cowpox virus; experiment: Antiviral activity against Cowpox virus Brighton infected BALB/c mouse assessed as virus-induced mortality at 3 mg/kg, po treated for 5 days after 1 day of viral inoculation; type: functional, Cowpox virus (Brighton Red)
[10] = test system: Cowpox virus; experiment: Antiviral activity against Cowpox virus Brighton in HFF cells assessed as reduction plaque formation after 3 days; type: functional, organism-based, Cowpox virus (Brighton Red); conditions: 72 h
[11] = test system: Cowpox virus; experiment: Antiviral activity against Cowpox virus Brighton infected BALB/c mouse assessed as virus-induced mean day of death at 1 mg/kg, po treated for 5 days after 6 days of viral inoculation; type: functional, Cowpox virus (Brighton Red)
[12] = test system: Cowpox virus; experiment: Antiviral activity against Cowpox virus Brighton infected BALB/c mouse assessed as virus-induced mean day of death at 3 mg/kg, po treated for 5 days after 6 days of viral inoculation; type: functional, Cowpox virus (Brighton Red)
[13] = Selectivity index, ratio CC50 for HFF cells to EC50 for Vaccinia virus WR; type: toxicity, cell-based; conditions: human, read-out: Ratio CC50/EC50
[14] = test system: Vaccinia virus; experiment: Antiviral activity against Vaccinia virus Copenhagen in HFF cells assessed as reduction plaque formation after 3 days; type: functional, organism-based; conditions: Orthopoxvirus vaccinia, 72 h
[15] = test system: Cowpox virus; experiment: Antiviral activity against Cowpox virus Brighton infected BALB/c mouse assessed as virus-induced mortality at 0.3 mg/kg, po treated for 5 days after 3 days of viral inoculation; type: functional, Cowpox virus (Brighton Red)
[16] = test system: Cowpox virus; experiment: Antiviral activity against Cowpox virus Brighton infected BALB/c mouse assessed as virus-induced mean day of death at 0.3 mg/kg, po treated for 5 days after 3 days of viral inoculation; type: functional, Cowpox virus (Brighton Red)
[17] = test system: Cowpox virus; experiment: Antiviral activity against Cowpox virus Brighton infected BALB/c mouse assessed as virus-induced mortality at 3 mg/kg, po treated for 5 days after 3 days of viral inoculation; type: functional, Cowpox virus (Brighton Red)
[18] = test system: Cowpox virus; experiment: Antiviral activity against Cowpox virus Brighton infected BALB/c mouse assessed as virus-induced mortality at 0.3 mg/kg, po treated for 5 days after 6 days of viral inoculation; type: functional, Cowpox virus (Brighton Red)
[19] = Cytotoxicity against HFF cells after 7 days by neutral red assay; type: cell-based; conditions: human
How it was run: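 Confluent non-dividing HFF cells (2.5 x 10^4 cells/well) were exposed to a drug concentration series for 7 days at 37°C. Monolayers were then neutral red-stained, and the CC50 is the concentration cytotoxic to 50% of uninfected cells. Values are the mean of ≥2 assays ± standard deviation.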

[20] = test system: Cowpox virus; experiment: Antiviral activity against Cowpox virus Brighton infected BALB/c mouse assessed as virus-induced mortality at 0.3 mg/kg, po treated for 5 days after 1 day of viral inoculation; type: functional, Cowpox virus (Brighton Red)
[21] = test system: Cowpox virus; experiment: Antiviral activity against Cowpox virus Brighton infected BALB/c mouse assessed as virus-induced mean day of death at 1 mg/kg, po treated for 5 days after 1 day of viral inoculation; type: functional, Cowpox virus (Brighton Red)
[22] = test system: Cowpox virus; experiment: Antiviral activity against Cowpox virus Brighton infected BALB/c mouse assessed as virus-induced mean day of death at 3 mg/kg, po treated for 5 days after 3 days of viral inoculation; type: functional, Cowpox virus (Brighton Red)
[23] = test system: Cowpox virus; experiment: Antiviral activity against Cowpox virus Brighton infected BALB/c mouse assessed as virus-induced mean day of death at 0.3 mg/kg, po treated for 5 days after 1 day of viral inoculation; type: functional, Cowpox virus (Brighton Red)
[24] = test system: Cowpox virus; experiment: Antiviral activity against Cowpox virus Brighton infected BALB/c mouse assessed as virus-induced mean day of death at 0.3 mg/kg, po treated for 5 days after 6 days of viral inoculation; type: functional, Cowpox virus (Brighton Red)
[25] = test system: Cowpox virus; experiment: Antiviral activity against Cowpox virus Brighton infected BALB/c mouse assessed as virus-induced mortality at 15 mg/kg, ip treated for 5 days after 6 days of viral inoculation; type: functional, Cowpox virus (Brighton Red); conditions: route intraperitoneal
[26] = test system: Cowpox virus; experiment: Antiviral activity against Cowpox virus Brighton infected BALB/c mouse assessed as virus-induced mortality at 25 mg/kg, ip treated for 5 days after 6 days of viral inoculation; type: functional, Cowpox virus (Brighton Red); conditions: route intraperitoneal
[27] = test system: Cowpox virus; experiment: Antiviral activity against Cowpox virus Brighton infected BALB/c mouse assessed as virus-induced mortality at 15 mg/kg, ip treated for 5 days after 3 days of viral inoculation; type: functional, Cowpox virus (Brighton Red); conditions: route intraperitoneal
[28] = test system: Cowpox virus; experiment: Antiviral activity against Cowpox virus Brighton infected BALB/c mouse assessed as virus-induced mean day of death at 25 mg/kg, ip treated for 5 days after 6 days of viral inoculation; type: functional, Cowpox virus (Brighton Red); conditions: route intraperitoneal
[29] = test system: Cowpox virus; experiment: Antiviral activity against Cowpox virus Brighton infected BALB/c mouse assessed as virus-induced mortality at 5 mg/kg, ip treated for 5 days after 6 days of viral inoculation; type: functional, Cowpox virus (Brighton Red); conditions: route intraperitoneal
[30] = test system: Cowpox virus; experiment: Antiviral activity against Cowpox virus Brighton infected BALB/c mouse assessed as virus-induced mortality at 15 mg/kg, ip once daily for 5 days; type: functional, Cowpox virus (Brighton Red); conditions: route intraperitoneal
[31] = test system: Cowpox virus; experiment: Antiviral activity against Cowpox virus Brighton infected BALB/c mouse assessed as virus-induced mean day of death at 5 mg/kg, ip treated for 5 days after 6 days of viral inoculation; type: functional, Cowpox virus (Brighton Red); conditions: route intraperitoneal
[32] = test system: Cowpox virus; experiment: Antiviral activity against Cowpox virus Brighton infected BALB/c mouse assessed as virus-induced mean day of death at 15 mg/kg, ip treated for 5 days after 6 days of viral inoculation; type: functional, Cowpox virus (Brighton Red); conditions: route intraperitoneal
[33] = test system: Cowpox virus; experiment: Antiviral activity against Cowpox virus Brighton infected BALB/c mouse assessed as virus-induced mean day of death at 10 mg/kg, po treated for 5 days after 1 day of viral inoculation; type: functional, Cowpox virus (Brighton Red)
[34] = test system: Cowpox virus; experiment: Antiviral activity against Cowpox virus Brighton infected BALB/c mouse assessed as virus-induced mean day of death at 3 mg/kg, po treated for 5 days after 1 day of viral inoculation; type: functional, Cowpox virus (Brighton Red)
[35] = test system: Cowpox virus; experiment: Antiviral activity against Cowpox virus Brighton in HFF cells assessed as inhibition of viral replication after 7 days; type: functional, organism-based, Cowpox virus (Brighton Red); conditions: 168 h
[36] = test system: Cowpox virus; experiment: Antiviral activity against Cowpox virus Brighton infected BALB/c mouse assessed as virus-induced mean day of death at 10 mg/kg, po treated for 5 days after 3 days of viral inoculation; type: functional, Cowpox virus (Brighton Red)
[37] = test system: Cowpox virus; experiment: Antiviral activity against Cowpox virus Brighton infected BALB/c mouse assessed as virus-induced mean day of death at 10 mg/kg, po treated for 5 days after 6 days of viral inoculation; type: functional, Cowpox virus (Brighton Red)
[38] = test system: Ectromelia virus Moscow; experiment: Antiviral activity against Ectromelia virus Moscow in HFF cells assessed as inhibition of viral replication after 7 days; type: functional, organism-based; conditions: 168 h
[39] = test system: Cowpox virus; experiment: Antiviral activity against Cowpox virus Brighton infected BALB/c mouse assessed as virus-induced mortality at 10 mg/kg, po treated for 5 days after 6 days of viral inoculation; type: functional, Cowpox virus (Brighton Red)
[40] = test system: Cowpox virus; experiment: Antiviral activity against Cowpox virus Brighton infected BALB/c mouse assessed as virus-induced mortality at 10 mg/kg, po treated for 5 days after 1 day of viral inoculation; type: functional, Cowpox virus (Brighton Red)
[41] = test system: Monkeypox virus; experiment: Antiviral activity against Monkeypox virus in HFF cells assessed as inhibition of viral replication after 7 days; type: functional, organism-based; conditions: 168 h
[42] = test system: Vaccinia virus; experiment: microbe, parasite or virus in culture; conditions: Orthopoxvirus vaccinia, Copenhagen, HFF, 168 h
[43] = test system: Variola virus; experiment: microbe, parasite or virus in culture; conditions: HFF, 168 h
[44] = test system: Cowpox virus; experiment: Antiviral activity against Cowpox virus Brighton infected BALB/c mouse assessed as virus-induced mortality at 10 mg/kg, po treated for 5 days after 3 days of viral inoculation; type: functional, Cowpox virus (Brighton Red)
[45] = test system: Camelpox virus; experiment: Antiviral activity against Camelpox virus in HFF cells assessed as inhibition of viral replication after 7 days; type: functional, organism-based; conditions: 168 h

Row | SMILES | Activity [1] [%] | selectivity ratio [2] | Activity [3] [%] | EC50 [4] [µM] | selectivity ratio [5] | Activity [6] [%] | Activity [7] [days] | Activity [8] [%] | Activity [9] [%] | EC50 [10] [µM] | Activity [11] [days] | Activity [12] [days] | selectivity ratio [13] | EC50 [14] [µM] | Activity [17] [%] | CC50 at 168 h [19] [µM] | Activity [21] [days] | Activity [22] [days] | other results
1 | CCCCCCCCCCCCCCCCOCCCOP(=O)(O)CO[C@H](CO)Cn1ccc(N)nc1=O [BRINCIDOFOVIR] | 100 | 175 | 100 | 0.13 | 300 | 20 | 12 | 100 | 0 | 0.24 | 9.9 | 9.9 | 323 | 0.14 | 27 | 42 | 13.7 | 16.3 | Activity [15]: 87%; Activity [16]: 12.8 days; Activity [18]: 100%; Activity [20]: 73%; Activity [23]: 11.7 days; Activity [24]: 10 days
2 | Nc1ccn(C[C@@H](CO)OCP(=O)(O)O)c(=O)n1.O.O [CIDOFOVIR] | – | > 7.7 | – | 33 | > 10.9 | – | – | – | – | 41.1 | – | – | ≥ 9.6 | 29.2 | – | > 317 | – | – | Activity [25]: 60%; Activity [26]: 80%; Activity [27]: 0%; Activity [28]: 11.5 days; Activity [29]: 93%; Activity [30]: 0%; Activity [31]: 11.2 days; Activity [32]: 12.8 days
3 | O=C(NN1C(=O)[C@@H]2[C@@H]3C=C[C@@H]([C@H]4C[C@@H]34)[C@@H]2C1=O)c1ccc(C(F)(F)F)cc1 [TECOVIRIMAT] | 80 | > 208 | 100 | 0.1 | > 2000 | 100 | 14.4 | 100 | 20 | 0.48 | 9.5 | 13.5 | > 1000 | 0.05 | 33 | > 100 | 9.4 | 15.2 | Activity [33]: 13.2 days; Activity [34]: 11.3 days; EC50 [35]: ≤ 0.07 µM; Activity [36]: 15.5 days; Activity [37]: 13.5 days; EC50 [38]: ≤ 0.07 µM; Activity [39]: 100%; Activity [40]: 73%; EC50 [41]: ≤ 0.07 µM; EC50 [42]: ≤ 0.07 µM; EC50 [43]: ≤ 0.07 µM; Activity [44]: 13%; EC50 [45]: ≤ 0.07 µM
